Bioassay records (PubChem)
NPY-Y1 PAM-ag: potentiators or agonists of human neuropeptide Y receptor Y1 | P25929 | NPY-Y1 expressing cells, potentiator/agonist activation | activation, % at 3.6 µM | 0.37% of 220,000 active | AID 1304; in the data active = activation above about 33%, passing the limit was not always enough;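 also: cells stimulated with NPY at EC10 then isoproterenol at EC100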
Target sequence (P25929 whole entry, looked up): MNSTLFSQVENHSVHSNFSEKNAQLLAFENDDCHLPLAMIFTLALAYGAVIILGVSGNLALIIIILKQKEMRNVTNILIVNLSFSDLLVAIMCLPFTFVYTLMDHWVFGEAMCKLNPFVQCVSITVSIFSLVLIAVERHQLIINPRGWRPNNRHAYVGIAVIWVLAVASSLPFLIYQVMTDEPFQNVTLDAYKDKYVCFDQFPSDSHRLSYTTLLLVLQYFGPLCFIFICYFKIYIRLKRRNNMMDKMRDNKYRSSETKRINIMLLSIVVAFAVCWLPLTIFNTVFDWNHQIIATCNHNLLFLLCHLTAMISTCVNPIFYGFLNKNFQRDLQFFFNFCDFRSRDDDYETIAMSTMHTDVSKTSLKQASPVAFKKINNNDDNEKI
NPY-Y2 PAM-ag: human NPY-Y2 potentiation or agonism, primary screen; P49146; cells expressing NPY-Y2, potentiator/agonist read-out; activation, % at 3.6 µM; 0.45% of 220,000 active; AID 1359; in the data active = activation above about 27%;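 also: cells stimulated with NPY near EC25 plus isoproterenol at EC100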
NPY-Y2 antag: antagonists of human neuropeptide Y receptor Y2; inhibition, % at 2.7 µM; 0.99% of 140,000 active; P49146; NPY-Y2 expressing cells, antagonist mode
NPY-Y1 antag: blocks the human neuropeptide Y Y1 receptor | 1% of 200,000 active | HEK293-CNG Y1 cells, membrane potential fluorescence; NPY at EC95, then isoproterenol | AID 1040 | inhibition, % at 3.6 µM | P25929;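 active = inhibition above the campaign mean inhibition of all tested compounds plus 3 SD, cut at about 20% in these data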
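material = HEK293 cells with Y1 receptor plus CNG channel | also added = NPY 25 nM then isoproterenol 1 µM plus Ro 20-1724 25 µM | schedule = dye 3 h, compound 60 min room temperature, stimulation 45 min | measured by = membrane potential fluorescence | benchmarks = high control isoproterenol alone, low control NPY with isoproterenol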
NPY-Y1 ant conf: confirmation of human neuropeptide Y receptor Y1 antagonists; shares compounds with NPY-Y1 antag; HEK293-CNG NPY-Y1, membrane potential fluorescence, cAMP; NPY challenge against isoproterenol-raised cAMP; inhibition, % at 3.6 µM; 21% of 1,200 active; AID 1254; in the data active = inhibition above about 20%
NPY2 antag ctr: antagonizes human NPY-Y2, counter-screen to NPY-Y1 antagonists | shares compounds with NPY-Y1 antag | HEK293 NPY-Y2 CNG membrane potential fluorescence, antagonism; cells given NPY, then isoproterenol | inhibition, % at 3.6 µM | 28% of 1,200 active
Hits are given with their value; - = inactive; . = no result shown. In the library only some 1.9% were active in any assay of this set; here they are far more common. Rule as the data show it, unless noted: active = inhibition above about 17%; inactive = the rest.

SMILES	NPY-Y1 PAM-ag	NPY-Y2 PAM-ag	NPY-Y2 antag	NPY-Y1 antag	NPY-Y1 ant conf	NPY2 antag ctr
CNC(=S)Nc1cccc(C(=O)OC)c1	-	-	.	.	.	.
COc1ccc(NC(=O)c2sccc2SCc2cccc(C(F)(F)F)c2)cc1	-	-	-	31.5	-	-
Cc1c(Cl)cnc(NC(=O)COC(=O)Cc2coc3ccc4ccccc4c23)c1Cl	-	-	-	23.4	-	-
O=C(c1cnc2c(c1)COc1ccc(Cl)cc1-2)c1ccccc1O	-	-	-	22	-	-
Nc1ccc2nc(SCC(=O)N3CCOCC3)sc2c1	-	-	.	-	.	.
CN(C)CCSc1nc(-c2ccccc2)nc2c1CCC2	-	-	-	24.1	-	19.7
CC(C)Cn1c(=S)[nH]c2cc(Cl)ccc21	-	-	.	-	.	.
O=C(NC(NC(=S)Nc1c(Cl)cccc1Cl)C(Cl)(Cl)Cl)OCc1ccccc1 (centres undefined)	-	-	-	22	-	-
Nc1ncnc2c1ncn2[C@@H]1O[C@H](CO)[C@@H](O)[C@H]1O	-	-	-	-	.	.
CCN(CC)CCOC(=O)c1ccc(NC(=O)C(C)NC(=O)C23CC4CC(CC(C4)C2)C3)cc1 (centres undefined)	-	-	-	-	.	.
Cc1cccc2cc(CN(Cc3ccccc3)C(=S)NCCCN(C)C)c(=O)[nH]c12	-	-	.	28.2	-	-
CCOC(=O)C1(CC2CCCCO2)CCN(Cc2nccn2-c2cccc(C)c2)CC1 (centres undefined)	-	-	.	-	.	.
Cc1ccc(S(=O)(=O)Nc2ccc3nc(N)sc3c2)cc1	-	-	-	-	.	.
NC(=O)/C(=C\c1cccnc1)NC(=O)c1ccccc1	-	-	.	-	.	.
COc1cc(NC(=O)C2COc3ccccc3O2)c(OC)cc1Cl (centres undefined)	-	-	-	31	-	-
COc1ccccc1CNC(=O)c1c(N)n(CCCN2CCOCC2)c2nc3ccccc3nc12	-	-	-	23	-	-
CCC(=O)Nc1cc(=O)[nH]c2nc(-c3ccc(Cl)cc3)nn12	-	-	.	.	.	.
O=C1N(Cc2cccc(Cl)c2)C[C@@H]2C[C@@H](c3ccco3)N3CCC[C@@]123	-	-	.	21.9	-	-
Cc1cc(C)cc(OCC(=O)NNC(=O)CN2C(=O)c3ccccc3C2=O)c1	-	-	-	-	.	.
Cc1cnc(NC(=O)c2cccc(S(=O)(=O)N3CC(C)OC(C)C3)c2)s1 (centres undefined)	-	-	.	-	.	.
O=C(c1cnn(C(=O)c2cccc(S(=O)(=O)N3CCOCC3)c2)c1)c1ccccc1O	-	-	.	-	.	.
O=C(c1ccc(C(F)(F)F)cc1)C1CCCN(Cc2cccn2-c2ncccn2)C1 (centres undefined)	-	-	.	23.0	-	17.9
COc1ccc(C(=O)NC(=S)Nc2ccc(CN3CCCCC3)cc2)cc1Cl	-	-	.	28	-	23
COc1cc(/C=N/NC(=O)C(=O)/C=C2\NC(C)(C)Cc3ccccc32)ccc1O	-	-	.	.	.	.
COc1cc(/C=C/C(=O)NC(C)CCc2ccccc2)cc(OC)c1OC (centres undefined)	-	-	-	22	-	-
SMILES	NPY-Y1 PAM-ag	NPY-Y2 PAM-ag	NPY-Y2 antag	NPY-Y1 antag	NPY-Y1 ant conf	NPY2 antag ctr
N#CC(Cc1ccccc1OC(F)F)c1nc2ccccc2[nH]1 (centres undefined)	-	-	-	-	.	.
CCCCNC(=O)CN1C(=O)NC2(CCCc3ccccc32)C1=O (centres undefined)	-	-	-	25	-	-
CC1(C)C(CSc2nc3ccccc3[nH]2)C1(Cl)Cl (centres undefined)	-	-	.	92	90	110
Cc1ccc(NC(=S)N(CCN(C)C)Cc2cc3cc(C)cc(C)c3[nH]c2=O)cc1	-	-	-	25	-	-
Cc1cc(N/N=C2/CCCc3ccccc32)nc2ccccc12	-	-	.	28.8	32.0	29.4
c1ccc(-c2ccccc2OCCCCN2CCCCCC2)cc1	-	-	.	24	-	-
COc1cccc(CNC(=O)C(c2ccc(Cl)cc2)C(C)C)c1 (centres undefined)	-	-	-	21	-	-
CCOc1ccc(C(C)=O)cc1NC(=O)/C=C\C(=O)O	-	-	.	-	.	.
CCCN(CCC)CCNC(=O)C1CCN(Cc2nc(-c3ccc(Cl)cc3)oc2C)CC1	-	-	-	24	-	28
CCOC(=O)c1c(NC(=O)C2COc3ccccc3O2)sc(C(C)=O)c1C (centres undefined)	-	-	-	-	.	.
COc1cc(-c2nnc(COc3ccc4ccccc4c3)o2)cc(OC)c1OC	-	-	-	23	-	-
COc1cc(NC(=O)c2ccc(Cl)cc2)c(OC)cc1Cl	-	-	-	31	-	-
COc1ccc(CN(CCC(c2ccccc2)c2ccco2)C(=O)c2ccco2)cc1 (centres undefined)	-	-	-	-	.	.
CC(C)CN(CC(C)C)CC(O)COc1ccc([N+](=O)[O-])cc1 (centres undefined)	-	-	-	-	.	.
CCOC(=O)C1(C)Oc2ccc(S(=O)(=O)CC)cc2NC1=O (centres undefined)	-	-	.	-	.	.
O=C(Nc1ccc(F)cc1F)c1sccc1SCc1cccc(C(F)(F)F)c1	-	-	-	47.7	22.6	17.1
COC(=O)c1cc(-c2cccc(OC)c2)on1	-	-	-	27.1	-	-
O=S(=O)(NCc1cn2ccccc2n1)c1ccccc1F	-	-	.	.	.	.
CC(C)c1onc(C(=O)NC2CCCCC2)c1[N+](=O)[O-]	-	-	.	-	.	.
CN(C)c1nc2ncn(Cc3ccccc3)c2c(=O)[nH]1	-	-	.	.	.	.
CC(/C=N/n1c(COc2ccccc2)n[nH]c1=S)=C\c1ccccc1	-	-	-	30.8	-	-
c1ccc(CN2CCN(c3nc(-c4ccccc4)nc(-n4ccnc4)n3)CC2)cc1	-	-	-	40	24	23
COc1ccc2c(c1)C(C)=CC(C)(C)N2S(=O)(=O)c1ccc(Br)cc1	-	-	.	55	27	22
COc1ccc(-c2cc(=Nc3ccc(C)cc3)c3ccccc3o2)cc1	-	-	-	-	.	.
COc1ccc(-c2ccc(C(=O)O)c(=O)[nH]2)cc1	-	-	.	-	.	.
SMILES	NPY-Y1 PAM-ag	NPY-Y2 PAM-ag	NPY-Y2 antag	NPY-Y1 antag	NPY-Y1 ant conf	NPY2 antag ctr
O=C(O)c1ccccc1N(Cc1ccccc1)C(=O)CO/N=C/c1ccccc1	-	-	-	22	-	-
Cc1nc2ccccc2n(CC(=O)Nc2cc(Cl)cc(Cl)c2)c1=O	-	-	.	-	.	.
O=C(NCC(c1cccnc1)N1CCN(c2ccc(F)cc2)CC1)C1CCCCC1 (centres undefined)	-	-	-	65.8	-	-
O=C(O)C1C(c2ccccc2)C(C(=O)OCc2ccco2)C1c1ccccc1 (centres undefined)	-	-	-	-	.	.
CCc1nnc(NC(=O)CSc2nc(-c3ccccc3)nc3ccccc23)s1	-	-	-	-	.	.
COc1ccc(C(=O)/C(C#N)=N/Nc2cccc([N+](=O)[O-])c2)cc1	-	-	.	26	29	-
COc1ccc(C2Nc3ccccc3C(=O)N2Cc2ccccc2)cc1COc1ccccn1 (centres undefined)	-	-	-	36	-	-
Cc1c(Br)c(O)c(Br)c2sc(=O)oc12	-	-	.	.	.	.
